Calls of active or inactive are those of the source. No cut-off for these calls is given here.

The source of these data is ChEMBL document CHEMBL1165972, “Selective angiotensin II AT(2) receptor agonists with reduced CYP 450 inhibition” (Bioorg Med Chem, 2010).

Series [1] in a line: Displacement of [125I]angiotensin 2 from rat AT1 receptor expressed in african green monkey COS7 cells after 24 hrs. In kind it is cell-based. As to conditions: cos-7. (In general: Loss of bound radioactivity is the signal in a displacement assay; it reports binding, not function.)
Series [2] deals with CYP2C9 (Homo sapiens, UniProt P11712). In words: Inhibition of human recombinant CYP2C9 at 10 uM by spectrofluorimetry. The class given is ADME. In short, it runs like this:
(§1)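 Compounds were tested at 10 µM in duplicate in a spectrofluorometric assay, with 0.25% final methanol and 0.25% final acetonitrile. Fluorescence at t = 0 was subtracted from fluorescence after incubation. Signal was compared with solvent-vehicle controls, and percent of control activity was reported as percent inhibition.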

A short description of series [3]: Displacement of [125I]angiotensin 2 from AT1 receptor in rat liver membrane after 2 hrs by gamma counting. The class given is cell membranes. The method, boiled down:
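Rat liver membranes (5 mg original tissue) were incubated with 0.03 nM [125I]Ang II and varied test-compound concentrations. Incubation was 2 h at 25 °C. Bound and free label were separated by filtration on PEI-soaked GF/B filters and bound label was gamma counted. Nonspecific binding was taken with 1 µM Ang II.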

Series [4] addresses T1, Angiotensin type II receptor (Sus scrofa, UniProt Q2XUH7).
T1 sequence (Q2XUH7 whole entry): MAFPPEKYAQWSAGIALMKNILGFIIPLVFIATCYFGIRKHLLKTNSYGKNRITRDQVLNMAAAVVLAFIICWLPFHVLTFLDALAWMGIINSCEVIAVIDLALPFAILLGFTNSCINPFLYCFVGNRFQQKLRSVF
In words: Displacement of [125I]angiotensin 2 from AT2 receptor in pig uterus membrane after 1.5 hrs by gamma counting. The class given is cell membranes.

In series [5] the target is CYP3A4 (Homo sapiens, UniProt P08684). In words: Inhibition of human recombinant CYP3A4 at 10 uM by spectrofluorimetry. In kind it is ADME. The method, boiled down:
as §1

The target in series [6] is CYP2C19 (Homo sapiens, UniProt P33261). Description: Inhibition of human recombinant CYP2C19 at 10 uM by spectrofluorimetry. The class given is ADME. In short, it runs like this:
as §1

Series [7] addresses CYP3A5 (Homo sapiens, UniProt P20815). In words: Inhibition of human recombinant CYP3A5 at 10 uM by spectrofluorimetry. The class given is ADME. The method, boiled down: as §1
Series [8] deals with NG108-15. In words: Cytotoxicity against rat/mouse hybrid NG108-15 cells up to 1 uM. The class given is cell-based. In short, it runs like this: (§2)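 NG108-15 cells were cultured for three days with test compound at 1 pM to 1 µM. Cell death was then judged by phase-contrast microscopy.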
The subject of series [9] is NG108-15. Description: Agonist activity at AT2 receptor in rat/mouse hybrid NG108-15 cells assessed as induction of neurite growth at 100 nM after 3 days by phase contrast microscopy. The class given is functional, cell-based. To be noted: 0.1 nM, in the assay text read “at 0.1 nM” for “at 100 nM”. The method, boiled down:
(§3)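 NG108-15 cells (passage 7–30) were grown in DMEM with 10% FBS, HAT and gentamycin at 37 °C in 7% CO2. Cells were stimulated once daily for three days, starting 24 h after plating. When used, PD123,319 (1 µM) was added 30 min before agonist. After 3 days, cells were scored from phase-contrast micrographs: positive meant at least one neurite longer than the cell body, expressed as % of total cells. At least 140 cells were counted in three independent experiments.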

Series [10] has as its system NG108-15. Description: Cytotoxicity against rat/mouse hybrid NG108-15 cells at 1 uM. The class given is cell-based. As to conditions: ng108-15, 1 µM. The method, boiled down: as §2
For series [11], the target named is T2, CYP2B6 (Homo sapiens, UniProt P20813).
T2 sequence (P20813 whole entry): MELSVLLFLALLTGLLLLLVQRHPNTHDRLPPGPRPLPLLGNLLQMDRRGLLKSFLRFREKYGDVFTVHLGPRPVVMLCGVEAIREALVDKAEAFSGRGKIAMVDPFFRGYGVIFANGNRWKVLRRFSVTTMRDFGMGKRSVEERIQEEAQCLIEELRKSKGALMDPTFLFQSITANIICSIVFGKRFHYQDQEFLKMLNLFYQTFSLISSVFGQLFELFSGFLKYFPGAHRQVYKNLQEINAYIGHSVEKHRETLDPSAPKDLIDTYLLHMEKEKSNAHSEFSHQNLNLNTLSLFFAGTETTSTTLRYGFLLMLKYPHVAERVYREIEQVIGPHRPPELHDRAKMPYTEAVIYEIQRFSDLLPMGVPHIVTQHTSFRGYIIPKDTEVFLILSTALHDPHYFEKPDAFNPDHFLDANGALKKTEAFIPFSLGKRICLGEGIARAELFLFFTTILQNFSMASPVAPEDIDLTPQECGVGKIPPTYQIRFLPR
In words: Inhibition of human recombinant CYP2B6 at 10 uM by spectrofluorimetry. In kind it is ADME. The method, boiled down: as §1

Series [12] concerns the target CYP2E1 (Homo sapiens, UniProt P05181). Description: Inhibition of human recombinant CYP2E1 at 10 uM by spectrofluorimetry. In kind it is ADME. The method, boiled down: as §1
Series [13] relates to NG108-15. In words: Agonist activity at AT2 receptor in rat/mouse hybrid NG108-15 cells assessed as induction of neurite growth at 0.1 nM after 3 days by phase contrast microscopy. The class given is functional, cell-based. In short, it runs like this: as §3
Series [14] concerns NG108-15. In words: Agonist activity at AT2 receptor in rat/mouse hybrid NG108-15 cells assessed as induction of neurite growth at 0.1 nM after 3 days by phase contrast microscopy in presence of 1 uM AT2 receptor antagonist PD-123319. In kind it is functional, cell-based. The method, boiled down:
as §3

Chain of CYP3A5 (P20815 whole entry): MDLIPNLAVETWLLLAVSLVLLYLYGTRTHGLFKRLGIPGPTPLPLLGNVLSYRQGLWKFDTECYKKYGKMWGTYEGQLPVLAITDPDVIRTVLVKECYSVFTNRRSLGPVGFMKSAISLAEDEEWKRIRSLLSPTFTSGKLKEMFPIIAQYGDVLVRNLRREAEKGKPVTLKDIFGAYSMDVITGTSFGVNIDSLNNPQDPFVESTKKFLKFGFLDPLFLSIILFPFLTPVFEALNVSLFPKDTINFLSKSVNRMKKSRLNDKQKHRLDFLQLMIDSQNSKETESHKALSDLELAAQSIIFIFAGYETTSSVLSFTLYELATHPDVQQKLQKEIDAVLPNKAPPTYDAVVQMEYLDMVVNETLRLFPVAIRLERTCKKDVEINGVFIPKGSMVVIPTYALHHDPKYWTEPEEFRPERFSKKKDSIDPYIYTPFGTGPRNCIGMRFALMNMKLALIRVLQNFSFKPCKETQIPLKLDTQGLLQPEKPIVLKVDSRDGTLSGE
Chain of CYP2C19 (P33261 whole entry): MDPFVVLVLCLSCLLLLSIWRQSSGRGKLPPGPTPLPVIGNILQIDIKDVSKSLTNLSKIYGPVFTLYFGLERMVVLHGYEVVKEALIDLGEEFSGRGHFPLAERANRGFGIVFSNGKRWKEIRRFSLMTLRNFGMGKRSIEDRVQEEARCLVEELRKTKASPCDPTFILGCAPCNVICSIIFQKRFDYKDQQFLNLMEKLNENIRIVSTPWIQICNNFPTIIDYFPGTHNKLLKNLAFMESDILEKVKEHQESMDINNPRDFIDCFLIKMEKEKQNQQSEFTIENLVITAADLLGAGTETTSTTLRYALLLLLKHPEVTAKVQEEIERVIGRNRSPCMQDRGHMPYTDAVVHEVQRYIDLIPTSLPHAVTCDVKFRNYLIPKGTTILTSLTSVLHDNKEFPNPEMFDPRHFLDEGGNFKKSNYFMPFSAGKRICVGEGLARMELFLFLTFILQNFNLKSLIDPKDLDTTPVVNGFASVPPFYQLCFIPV
Chain of CYP3A4 (P08684 whole entry): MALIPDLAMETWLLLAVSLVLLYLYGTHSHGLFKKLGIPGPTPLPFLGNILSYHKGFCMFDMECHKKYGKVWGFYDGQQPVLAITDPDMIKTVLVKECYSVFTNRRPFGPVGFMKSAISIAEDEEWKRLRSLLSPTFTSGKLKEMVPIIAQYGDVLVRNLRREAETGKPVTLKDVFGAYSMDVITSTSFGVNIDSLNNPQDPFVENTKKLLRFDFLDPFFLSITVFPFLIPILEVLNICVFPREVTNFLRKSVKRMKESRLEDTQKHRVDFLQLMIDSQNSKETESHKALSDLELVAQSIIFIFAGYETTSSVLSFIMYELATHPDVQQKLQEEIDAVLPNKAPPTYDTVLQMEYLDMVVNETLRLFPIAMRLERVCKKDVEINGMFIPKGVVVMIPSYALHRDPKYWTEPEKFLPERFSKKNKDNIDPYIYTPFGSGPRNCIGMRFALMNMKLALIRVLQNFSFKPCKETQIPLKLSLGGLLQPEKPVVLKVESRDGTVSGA
Chain of CYP2C9 (P11712 whole entry): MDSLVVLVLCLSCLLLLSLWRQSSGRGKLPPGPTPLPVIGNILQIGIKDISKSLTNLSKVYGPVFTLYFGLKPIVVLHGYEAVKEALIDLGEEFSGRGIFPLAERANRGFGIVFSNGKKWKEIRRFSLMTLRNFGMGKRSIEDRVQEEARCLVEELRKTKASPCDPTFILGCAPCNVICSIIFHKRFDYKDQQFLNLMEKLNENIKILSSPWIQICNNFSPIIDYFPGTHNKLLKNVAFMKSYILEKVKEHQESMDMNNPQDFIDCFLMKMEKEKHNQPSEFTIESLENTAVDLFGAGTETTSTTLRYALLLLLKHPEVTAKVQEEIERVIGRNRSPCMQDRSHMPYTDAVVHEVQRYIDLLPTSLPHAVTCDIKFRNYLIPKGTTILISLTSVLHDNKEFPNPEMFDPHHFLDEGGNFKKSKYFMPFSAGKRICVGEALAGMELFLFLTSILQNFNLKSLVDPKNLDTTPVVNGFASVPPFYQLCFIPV
Chain of CYP2E1 (P05181 whole entry): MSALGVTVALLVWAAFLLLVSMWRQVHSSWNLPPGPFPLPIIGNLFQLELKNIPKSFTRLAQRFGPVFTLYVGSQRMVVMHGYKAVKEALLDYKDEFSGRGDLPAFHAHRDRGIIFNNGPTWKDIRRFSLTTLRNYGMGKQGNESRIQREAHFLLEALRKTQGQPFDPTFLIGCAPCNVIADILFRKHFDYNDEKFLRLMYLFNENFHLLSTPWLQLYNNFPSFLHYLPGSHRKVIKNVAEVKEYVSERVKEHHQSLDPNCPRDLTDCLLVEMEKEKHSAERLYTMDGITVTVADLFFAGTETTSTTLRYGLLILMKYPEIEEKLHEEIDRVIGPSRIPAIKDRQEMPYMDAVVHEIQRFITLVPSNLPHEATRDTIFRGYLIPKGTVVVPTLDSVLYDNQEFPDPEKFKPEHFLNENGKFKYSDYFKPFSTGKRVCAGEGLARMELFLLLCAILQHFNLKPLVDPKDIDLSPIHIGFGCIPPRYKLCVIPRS

On to `CCCCOC(=O)NS(=O)(=O)c1sc(CC(C)C)cc1-c1ccc(Cn2c(CC)nc3c(C)cc(C)nc32)cc1`, for which the IC50 in [1] came out at 1.1 nM.

In the case of `CCCCOC(=O)NS(=O)(=O)c1sc(CC(C)C)cc1-c1ccc(CN2C(=O)N(C)C(C)(C)C2=O)cc1`, the inhibition at 10 µM in series [2] came to 38%; in series [5], 20%. Moreover, the Ki in series [3] is more than 10000 nM; in series [4], 3.6 nM.

For the compound `CCCCOC(=O)NS(=O)(=O)c1sc(CC(C)C)cc1-c1ccc(C(=O)c2nccn2C)cc1`, the inhibition at 10 µM in series [2] worked out at 38%; in series [6], 6%; in series [5], 14%; in [7], 17%. In addition, the Ki in series [3] is more than 10000 nM; in series [4], 2.9 nM.

Consider `CCCCOC(=O)NS(=O)(=O)c1sc(CC(C)C)cc1-c1ccc(Cn2cnc(C(F)(F)F)c2)cc1`, for which the inhibition at 10 µM in series [2] is 31%; in series [5] it was 71%. For the same compound, the results for the Ki in [3] and in series [4] were more than 10000 nM and 7.3 nM, respectively.

As for `CCCCOC(=O)NS(=O)(=O)c1sc(CC(C)C)cc1-c1ccc(CN2CCN(C)C2=O)cc1`, the inhibition at 10 µM in [2] came to 24%; in series [5], 20%. For the same compound, the Ki in series [3] is more than 10000 nM; in series [4] it was 16.5 nM.

Turning to `CCCCOC(=O)NS(=O)(=O)c1sc(CC(C)C)cc1-c1ccc(Cn2ncnn2)cc1`, the Ki in [3] was more than 10000 nM; in [4] it was 16 nM.

Consider `CCCCOC(=O)NS(=O)(=O)c1sc(CC(C)C)cc1-c1ccc(CN2CCCC2=O)cc1`, for which the inhibition at 10 µM in series [2] came to 24%; in [6] it was 25%; in [5] it was 28%; in series [11], 33%; in series [12] it was 5%; in series [7], 25%. The inhibitory constant (Ki) in series [3] is more than 10000 nM; in [4], 3.5 nM. For the same compound, the Activity entry in series [8] is listed as “Non-toxic”; in series [10] it was “Toxic”. The result in series [9] and in series [13] was Active. The result in series [14] was inactive.

As for `CCCCc1nc(Cl)c(CO)n1Cc1ccc(-c2ccccc2-c2nnn[nH]2)cc1` [LOSARTAN], the affinity in series [3] corresponds to a Ki of 12.1 nM.

Consider `CCCCOC(=O)NS(=O)(=O)c1sc(CC(C)C)cc1-c1ccc(C(=O)c2cccs2)cc1`, for which the Ki is more than 10000 nM in series [3] and 18.8 nM in series [4].

`CCCCOC(=O)NS(=O)(=O)c1sc(CC(C)C)cc1-c1ccc(Cc2ncco2)cc1`: the inhibition at 10 µM in [2] is 83%; in series [5], 57%. Further, the figures for the Ki in [3] and in series [4] were more than 10000 nM and 3.9 nM, respectively.

Regarding `CCCCOC(=O)NS(=O)(=O)c1sc(CC(C)C)cc1-c1ccc(Cn2cccn2)cc1`, the inhibition at 10 µM was 23% in [2]; 12% in series [6]; 16% in [5]; 29% in series [11]; 20% in series [7]. Also, the values for the Ki in [3] and in series [4] were more than 10000 nM and 2.3 nM, respectively.

On to `CCCCOC(=O)NS(=O)(=O)c1sc(CC(C)C)cc1-c1ccc(CN2CCC(=O)CC2)cc1`, for which the inhibition at 10 µM in [2] is 71%; in [5], 51%. Moreover, the Ki was more than 10000 nM in series [3] and 16.1 nM in series [4].

As to `CCCCOC(=O)NS(=O)(=O)c1sc(CC(C)C)cc1-c1ccc(Cn2ccc(C(F)(F)F)n2)cc1`, the values for the inhibition at 10 µM in series [2] and in series [5] were 56% and 33%, respectively. The values for the Ki in [3] and in series [4] were more than 10000 nM and 9.5 nM, respectively.

On to `CCCCOC(=O)NS(=O)(=O)c1sc(CC(C)C)cc1-c1ccc(CN2C(=O)CCC2=O)cc1`, for which the Ki in [3] and in series [4] was more than 10000 nM each time.

Take `CCCCOC(=O)NS(=O)(=O)c1sc(CC(C)C)cc1-c1ccc(Cc2nnc(C(F)(F)F)o2)cc1`: the Ki in series [3] is more than 10000 nM; in [4] it was 328 nM.

Turning to `CCCCOC(=O)NS(=O)(=O)c1sc(CC(C)C)cc1-c1ccc(CN2CCOCC2)cc1`, the Ki in series [3] is more than 10000 nM; in series [4], 280 nM.

As to `CCCCOC(=O)NS(=O)(=O)c1sc(CC(C)C)cc1-c1ccc(C(=O)c2ccnn2C)cc1`, the results for the Ki in series [3] and in series [4] were more than 10000 nM and 3.4 nM, respectively.

With `CCCCOC(=O)NS(=O)(=O)c1sc(CC(C)C)cc1-c1ccc(Cn2cnc(C)c2)cc1`, the inhibition at 10 µM in series [2] is 37%; in series [5], 44%. The Ki was more than 10000 nM in series [3] and 17.6 nM in series [4].

`CCCCOC(=O)NS(=O)(=O)c1sc(CC(C)C)cc1-c1ccc(Cn2cnccc2=O)cc1`: the Ki was more than 10000 nM in [3] and 108 nM in [4].

In turn, `Cc1cc(Cn2cnc3c2C[C@@H](C(=O)O)N(C(=O)C(c2ccccc2)c2ccccc2)C3)ccc1N(C)C` came in with a Ki in series [3] of more than 10000 nM.

On to `CCCCOC(=O)NS(=O)(=O)c1sc(CC(C)C)cc1-c1ccc(Cn2cnnn2)cc1`, for which the results for the Ki in series [3] and in [4] were more than 10000 nM and 49 nM, respectively.

In the case of `CCCCOC(=O)NS(=O)(=O)c1sc(CC(C)C)cc1-c1ccc(CN2C(=O)CN(C)C2=O)cc1`, the inhibition at 10 µM in series [2] was 40%; in [5], 25%. For the same compound, the Ki in [3] was more than 10000 nM; in series [4] it was 68.6 nM.

For `CCCCOC(=O)NS(=O)(=O)c1sc(CC(C)C)cc1-c1ccc(C(=O)c2ncco2)cc1`, the inhibition at 10 µM in [2] was 75%; in series [5] it was 36%. In addition, the Ki was more than 10000 nM in series [3] and 13.8 nM in series [4].

Take `CCCCOC(=O)NS(=O)(=O)c1sc(CC(C)C)cc1-c1ccc(Cc2ccsc2)cc1`: the results for the Ki in series [3] and in series [4] were more than 10000 nM and 175 nM, respectively.

On to `CCCCOC(=O)NS(=O)(=O)c1sc(CC(C)C)cc1-c1ccc(Cc2nccs2)cc1`, for which the inhibition at 10 µM amounted to 86% in [2] and 70% in series [5]. Also, the Ki is more than 10000 nM in series [3] and 3.2 nM in series [4].

In the case of `CCCCOC(=O)NS(=O)(=O)c1sc(CC(C)C)cc1-c1ccc(CN2CCSC2)cc1`, the Ki in [3] was more than 10000 nM; in series [4], 280 nM.

`CCCCOC(=O)NS(=O)(=O)c1sc(CC(C)C)cc1-c1ccc(C(=O)c2nccs2)cc1`: the values for the inhibition at 10 µM in series [2] and in series [5] were 92% and 16%, respectively. In addition, the Ki in series [3] is more than 10000 nM; in [4] it was 18.6 nM.

By IC50 is commonly meant the point on the concentration scale where inhibition reaches its midpoint. The term inhibition denotes the share of the control response that was lost under treatment. By Ki is commonly meant the equilibrium dissociation constant of an inhibitor or competing ligand from its target.
